Measurements collected from several papers.
Protocols differ between the studies behind these lines.
gag-pol protease: Gag-Pol polyprotein, protease (gag-pol, Human immunodeficiency virus type 1 group M subtype B, UniProt P04585)
gag-pol reverse transcriptase: Gag-Pol polyprotein, reverse transcriptase (gag-pol, Human immunodeficiency virus type 1 group M subtype B, UniProt P04585)

SMILES | target | assay | endpoint | value
COc1ccc(S(=O)(=O)N(CC(C)C)C[C@@H](O)[C@H](Cc2ccccc2)NC(=O)OC2CO[C@H]3OCC(F)(F)[C@@H]23)cc1 (stereo partly shown) | gag-pol protease | enzyme activity, inhibitor | Ki | 0.022 nM
CC(C)(C)n1cc(C#N)c2cc(C=O)cnc21 | gag-pol reverse transcriptase | enzyme activity, inhibitor, FRET | IC50 | > 10000 nM
CC(C)[C@H](NC(=O)[C@H](CCCNC(=N)N)NC(=O)[C@H](CO)NC(=O)[C@@H](N)Cc1c[nH]c2ccccc12)C(=O)NCC(=O)N[C@@H](Cc1ccc(O)cc1)C(=O)N[C@@H](Cc1c[nH]c2ccccc12)C(N)=O | gag-pol protease | binding, SPR | Kd | 44600 nM
CC(C)CN(C[C@@H](O)[C@H](Cc1ccccc1)NC(=O)O[C@H]1CCO[C@H]2OCC[C@H]21)S(=O)(=O)c1ccc(B(O)O)cc1 | gag-pol protease | enzyme activity, inhibitor | Ki | 0.0021 nM
N#Cc1cn(Cc2ccccc2)c2ncc(Br)cc12 | gag-pol reverse transcriptase | enzyme activity, inhibitor, FRET | IC50 | > 100000 nM
C=CCCCOc1ccc(C[C@H](NC(=O)c2cccc(O)c2CCC=C)[C@H](O)CN(CC(C)C)S(=O)(=O)c2ccc(OC)cc2)cc1 | gag-pol protease | enzyme activity, inhibitor | Ki | 45 nM
CC[C@H](C)[C@H]1C(OC(C)(C)C)=CC(=O)N1[C@H]1CCN(C2=CC(=O)N([C@H]3CCN(C4=CC(=O)N[C@H]4CC(C)C)C3)[C@H]2C)C1 | gag-pol protease | enzyme activity, inhibitor, fluorescence | IC50 | 111000 nM
COc1ccc(S(=O)(=O)N(CC(C)C)C[C@@H](O)[C@@H]2Cc3ccc(cc3)OCCCC=CCCc3c(O)cccc3C(=O)N2)cc1 | gag-pol protease | enzyme activity, inhibitor | Ki | 10 nM
Cc1cn([C@H]2C[C@H](N=[N+]=[N-])[C@@H](CO[P@](=O)(O)O[P@](=O)(O)OP(=O)(O)O)O2)c(=O)[nH]c1=O | gag-pol reverse transcriptase | enzyme activity, inhibitor | IC50 | 185 nM
O=C1c2c(O)ccc(O)c2C(=O)c2c(NCCNCCO)ccc(NCCNCCO)c21 | gag-pol reverse transcriptase | enzyme activity, inhibitor | IC50 | 6300 nM
Oc1cc2c(cc1O)C(c1ccccc1)CNCC2 (racemic) | Gag-Pol polyprotein, integrase (gag-pol, Human immunodeficiency virus type 1 group M subtype B, UniProt P04585) | enzyme activity, inhibitor | IC50 | > 25000 nM
C=CCCc1c(O)cccc1C(=O)N[C@@H](Cc1ccc(OCC=C)cc1)[C@H](O)CN(CC(C)C)S(=O)(=O)c1ccc(OC)cc1 | gag-pol protease | enzyme activity, inhibitor | Ki | 5 nM
CC(=O)c1cc2c(-c3ccc(N(C)C)cc3)c3c(nc2[nH]1)-c1ccccc1C3=O | gag-pol reverse transcriptase | enzyme activity, inhibitor, FRET | IC50 | > 10000 nM
